In article PMC10460140 (Angewandte Chemie (International ed. in English), 2023):
“Also recorded” adds a separate entry of the source. Where a SMILES comes first, the peptide text is derived from it. Bridges are numbered along the chain shown (N, C = ends). Roman numbers before positions name the chains, in order. Side-chain parts run from the residue outwards. [ ]: non-standard residue; d: D form. The star is where a group is joined. X1 = CN(C)c1ccc2c(-c3ccc(C(=O)*)cc3C(=O)[O-])c3ccc(=[N+](C)C)cc-3oc2c1; Biotin = O=C1N[C@H]2[C@H](CS[C@H]2CCCCC(=O)*)N1; PEG4 = NCCOCCOCCOCCOCCC(=O)O; Alloc = C=CCOC(=O)*; βAla = NCCC(=O)O

Assays:
[1] = tested on: endogenous hKlotho; assay: Pull-down of endogenous hKlotho from HK-2 cell lysate; assay type: binding, human; conditions: probe 200 nM; 300 μg total protein; 30 min room temperature; western blot; n=2
[2] = tested on: recombinant mKlotho; assay: Pull-down of recombinant mKlotho from CaSki cell lysate; assay type: binding, mouse
Method in brief: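 Recombinant mouse Klotho was spiked into lysate of CaSki cells (human cervical cancer line, minimal endogenous Klotho) at a final 100 nM. It was pulled down with biotinylated peptide. For self-competition, unlabeled peptide or scrambled control was added to the lysate. Klotho identity was checked against a KM2076 antibody pull-down by band size. Pull-down was quantified (n=2), with ANOVA.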

[3] = tested on: 12CA5; assay: Direct binding by BLI, 12CA5; conditions: KB2-Biotin immobilized on streptavidin tips; 12CA5 7.8-1000 nM; n=2
[4] = tested on: MDM2; assay: Direct binding by BLI, MDM2; conditions: KB2-Biotin immobilized on streptavidin tips; MDM2 7.8-1000 nM; n=2
[5] = tested on: HK-2 cells; assay: Co-localization with nucleus dye DAPI in HK-2 cells; assay type: cell-based, human; conditions: KB2-TAMRA 500 nM 5 min or antibody overnight, DAPI stain
Method in brief: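 HK-2 cells labelled with fluorescent peptide probe at 500 nM for 5 min, or with anti-Klotho antibody KM2076 (overnight incubation, then permeabilisation and secondary antibody). Nuclei stained with DAPI. Co-localisation of the DAPI signal with the probe or antibody signal was quantified as a Pearson correlation coefficient.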

[6] = tested on: Klotho-deficient CaSki cells; assay: Fluorescence microscopy imaging of CaSki cells; assay type: cell-based, human; conditions: KB2-TAMRA 500 nM, 5 min; fixation after treatment
[7] = tested on: endogenous total hKlotho in HK-2 cells; assay: Fluorescence microscopy imaging of fixed HK-2 cells; assay type: cell-based, human; conditions: HK-2 cells transfected with KL siRNA, KB2-TAMRA 500 nM; n=5
Method in brief: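 HK-2 cells were left untransfected, mock-transfected, or transfected with a pooled KL siRNA using RNAiMAX. They were then co-treated with TAMRA-labelled peptide (500 nM) plus WGA Alexa Fluor 350 membrane stain and fixed after treatment. Imaging used ex/em 542/597 nm for TAMRA and 390/435 nm for WGA. Normalised integrated fluorescence was quantified (n=5), with ANOVA.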

Question: Which results are given for `CSCC[C@H](NC(=O)[C@@H]1CCCN1C(C)=O)C(=O)N[C@@H](C)C(=O)N[C@@H](CO)C(=O)N[C@@H](CC(=O)O)C(=O)N1CCC[C@H]1C(=O)N[C@@H](CC(C)C)C(=O)NCC(=O)N[C@H](C(=O)N[C@H](C(=O)N[C@@H](CCCNC(=N)N)C(=O)N1CCC[C@H]1C(=O)N[C@@H](CCCNC(=N)N)C(=O)N[C@@H](C)C(=O)N[C@@H](CCCNC(=N)N)C(=O)N[C@@H](C)C(=O)NCCCC[C@H](NC(=O)[C@H](C)NC(=O)[C@H](CCCNC(=N)N)NC(=O)[C@H](C)NC(=O)[C@H](CCCNC(=N)N)NC(=O)[C@@H]1CCCN1C(=O)[C@H](CCCNC(=N)N)NC(=O)[C@@H](NC(=O)[C@@H](NC(=O)CNC(=O)[C@H](CC(C)C)NC(=O)[C@@H]1CCCN1C(=O)[C@H](CC(=O)O)NC(=O)[C@H](CO)NC(=O)[C@H](C)NC(=O)[C@H](CCSC)NC(=O)[C@@H]1CCCN1C(C)=O)C(C)C)C(C)C)C(=O)NCCC(=O)N[C@@H](CCCCNC(=O)CCOCCOCCOCCOCCNC(=O)CCCC[C@@H]1SC[C@@H]2NC(=O)N[C@@H]21)C(N)=O)C(C)C)C(C)C` [KB2-Biotin] (I: Ac-PMASDPLGVVRPRARAK[βAla]K([PEG4-Biotin])-NH2 / II: Ac-PMASDPLGVVRPRARA; amide I:17-II:C; N-terminus assumed)?
Answer: enrichment of endogenous hKlotho from HK-2 cell lysate [1]: enriched hKlotho; also recorded: significantly enriched; selectivity of pull-down (silver stain) ([2]; pull-down eluents, probe 200 nM, CaSki lysate with mKlotho 0.1 μM): only significantly enriched protein; association to 12CA5 (in words) [3]: no association; association to MDM2 (in words) [4]: no association

Question: For `CSCC[C@H](NC(=O)[C@@H]1CCCN1C(C)=O)C(=O)N[C@@H](C)C(=O)N[C@@H](CO)C(=O)N[C@@H](CC(=O)O)C(=O)N1CCC[C@H]1C(=O)N[C@@H](CC(C)C)C(=O)NCC(=O)N[C@H](C(=O)N[C@H](C(=O)N[C@@H](CCCNC(=N)N)C(=O)N1CCC[C@H]1C(=O)N[C@@H](CCCNC(=N)N)C(=O)N[C@@H](C)C(=O)N[C@@H](CCCNC(=N)N)C(=O)N[C@@H](C)C(=O)NCCCC[C@H](NC(=O)[C@H](C)NC(=O)[C@H](CCCNC(=N)N)NC(=O)[C@H](C)NC(=O)[C@H](CCCNC(=N)N)NC(=O)[C@@H]1CCCN1C(=O)[C@H](CCCNC(=N)N)NC(=O)[C@@H](NC(=O)[C@@H](NC(=O)CNC(=O)[C@H](CC(C)C)NC(=O)[C@@H]1CCCN1C(=O)[C@H](CC(=O)O)NC(=O)[C@H](CO)NC(=O)[C@H](C)NC(=O)[C@H](CCSC)NC(=O)[C@@H]1CCCN1C(C)=O)C(C)C)C(C)C)C(=O)NCCC(=O)N[C@@H](CCCCNC(=O)c1ccc(-c2c3ccc(=[N+](C)C)cc-3oc3cc(N(C)C)ccc23)c(C(=O)[O-])c1)C(N)=O)C(C)C)C(C)C` [KB2-TAMRA] (I: Ac-PMASDPLGVVRPRARAK[βAla]K(X1)-NH2 / II: Ac-PMASDPLGVVRPRARA; amide I:17-II:C; N-terminus assumed), which “Pearson correlation coefficient (r) for overlap with DAPI” value [5] is on record?
Answer: 0.29

Question: And the “fluorescence intensity in CaSki cells relative to HK-2 cells” value [6]?
Answer: significantly lower fluorescence intensity

Question: And the “fluorescence after Klotho knock-down by KL siRNA” value [7]?
Answer: reduced the fluorescence

Question: For `C=CCOC(=O)NCCCC[C@H](NC(=O)CCNC(=O)[C@H](CCCCNC(=O)[C@H](C)NC(=O)[C@H](CCCNC(=N)N)NC(=O)[C@H](C)NC(=O)[C@H](CCCNC(=N)N)NC(=O)[C@@H]1CCCN1C(=O)[C@H](CCCNC(=N)N)NC(=O)[C@@H](NC(=O)[C@@H](NC(=O)CNC(=O)[C@H](CC(C)C)NC(=O)[C@@H]1CCCN1C(=O)[C@H](CC(=O)O)NC(=O)[C@H](CO)NC(=O)[C@H](C)NC(=O)[C@H](CCSC)NC(=O)[C@@H]1CCCN1)C(C)C)C(C)C)NC(=O)[C@H](C)NC(=O)[C@H](CCCNC(=N)N)NC(=O)[C@H](C)NC(=O)[C@H](CCCNC(=N)N)NC(=O)[C@@H]1CCCN1C(=O)[C@H](CCCNC(=N)N)NC(=O)[C@@H](NC(=O)[C@@H](NC(=O)CNC(=O)[C@H](CC(C)C)NC(=O)[C@@H]1CCCN1C(=O)[C@H](CC(=O)O)NC(=O)[C@H](CO)NC(=O)[C@H](C)NC(=O)[C@H](CCSC)NC(=O)[C@@H]1CCCN1)C(C)C)C(C)C)C(N)=O` [KB2] (I: H-PMASDPLGVVRPRARAK[βAla]K(Alloc)-NH2 / II: H-PMASDPLGVVRPRARA; amide I:17-II:C), which “competition of mKlotho pull-down by KB2-Biotin” value ([2]; unlabeled peptide pre-incubated 15 min in lysate before KB2-Biotin, n=2) is on record?
Answer: competed off
